Source: PubChem (several laboratories)
beta cell repl = inducers of beta-cell replication in MIN6 cells | 330,000 compounds, 0.29% hits | proliferation, % at 10 µM | MIN6 cells proliferation, ATPlite luminescence, 48 h; cells starved in 0.2% serum; 100% = growth in 10% serum;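 active = compounds whose signal lies at least 3.5 SD above the mean of all wells on their plate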;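 note: 0% = DMSO-treated cells in low-serum medium and 100% = 10% serum control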
Exocytosis inh = lytic granule exocytosis inhibition; TALL-104 LAMP-1 surface exposure, flow cytometry; cells stimulated with thapsigargin and PMA; inhibition, % at 10 µM; 360,000 compounds, 0.66% hits; AID 651702;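 active = inhibition above about 55%, limit read from the data; inconclusive = no clear call, values can overlap the other calls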
Apaf1 inhib = inhibitors of human Apaf-1 apoptosome | O14727 | reconstituted apoptosome caspase-3 activity, DEVD-Rh110 fluorescence | inhibition, % at 20 µM | 330,000 compounds, 0.71% hits; active = inhibition of at least 40% at 20 µM;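 note: plate controls were DMSO wells for no effect and DEVD-CHO caspase inhibitor wells for full effect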
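Material: biochemical Apaf-1 apoptosome reconstitution. Medium: Hepes buffer, pH 7.5. Also added: cytochrome c activation, bis-DEVD rhodamine 110 substrate. Timing: 30 min compound preincubation, 50 min activation, room temperature. Measured by: rhodamine 110 fluorescence at Ex 480/Em 540 nm.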
hiPSC survival = increases survival of single human iPS cells; hiPSC single-cell survival, ATPlite luminescence; 100% = ROCK inhibitor wells, 0% = DMSO; survival enhancement, % at 20 µM; 360,000 compounds, 0.044% hits; AID 602274; in the data active = survival enhancement above about 18%;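 note: cells exposed to compounds for 16 hours before the ATP read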
MPTP block = blocks calcium-induced mitochondrial swelling | isolated mouse mitochondria, Ca2+ swelling absorbance, 30 min | inhibition, % at 10 µM | 360,000 compounds, 1.4% hits | AID 602449;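 active = inhibition of 50% or more, scaled per plate between neutral and stimulator controls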;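 note: 0% = DMSO wells given calcium and 100% = 1 mM EGTA wells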
UBC13 inh = human UBC13 polyubiquitination inhibition; 330,000 compounds, 0.47% hits; P61088; UBC13 polyubiquitin chain formation, TR-FRET; inhibition, % at 20 µM; in the data active = inhibition above about 45%, passing the limit was not always enough; inconclusive = no clear call, values can overlap the other calls
Target sequence (P61088 whole entry, looked up): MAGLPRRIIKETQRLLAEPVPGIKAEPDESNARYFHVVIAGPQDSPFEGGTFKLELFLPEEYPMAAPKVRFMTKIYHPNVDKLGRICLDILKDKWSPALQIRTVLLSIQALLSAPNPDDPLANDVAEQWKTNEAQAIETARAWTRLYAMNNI
MPTP counter = mitochondrial membrane potential, counter-screen; shares compounds with MPTP block; isolated mitochondria, Rhodamine 123 fluorescence; inhibition, % at 10 µM; 5,000 compounds, 78% hits; AID 624504; in the data active = inhibition above about 22%;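 note: 0% = DMSO vehicle and 100% = positive control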
MPTP abs DR = dose response confirmation of mitochondrial permeability transition pore inhibitors; isolated mitochondria swelling, absorbance; IC50, µM; 780 compounds, 58% hits; shares compounds with MPTP block; AID 651561; in the data active = IC50 below about 20 µM
MPTP counter DR = MPTP inhibitor counter-screen activity, dose response | shares compounds with MPTP block | isolated mitochondria counterscreen, fluorescence read-out | IC50, µM | 780 compounds, 49% hits | AID 651564; in the data active = IC50 below about 80 µM
The depositor's hits bear a star; ? = inconclusive; . = not tested or not shown. This is a sample that favours compounds with a hit; in the whole collection about 3% have one here.

SMILES	beta cell repl	Exocytosis inh	Apaf1 inhib	hiPSC survival	MPTP block	UBC13 inh	MPTP counter	others
CC(=O)Nc1ccc(S(=O)(=O)Nc2cccc(-c3csc(C)n3)c2)cc1	0	-4	6	-1	2	5	.
O=C(Nc1cccc(C(F)(F)F)c1)c1cc2c(=O)c3ccccc3oc2nc1C(F)(F)F	-4	2	18	-2	75*	3	53*
Cc1ccccc1Cn1c(=N)n(CC(O)c2ccco2)c2ccccc21 (stereo not drawn)	-3	-4	-5	1	-2	14	.
O=C(N/N=C/c1ccc(O)c(O)c1)c1cccc(S(=O)(=O)N2CCCCC2)c1	-1	-2	-8	0	-2	-6	.
O=C(O)/C=C\c1cc2c(cc1[N+](=O)[O-])OCO2	-2	-6	5	1	-1	-9	.
COc1cccc(C(C)(O)c2nc(-c3cc4ccccc4o3)cs2)c1 (stereo not drawn)	.	3	.	2	88*	.	96*
O=c1c(Cc2ccccc2)c(O)c2cccc3c4c(n1c23)CCCC4	-1	-4	1	-1	66*	6	80*
CCOC(=O)c1c(NC(=O)CSc2nc3cccnc3n2C)sc(C(C)=O)c1C	-2	0	9	-1	92*	-4	4	MPTP abs DR=3.7*;MPTP counter DR=3.5*
Cc1cccc(-c2noc(CCC(=O)Nc3ccccc3)n2)c1	-3	10	10	3	1	7	.
O=C1NC(=Nc2ccc(Cl)cc2)/C(=C/c2ccco2)S1	0	-3	-7	-1	79*	8	56*
Cc1cnc(NC(=O)Nc2ccc(Cl)cc2)s1	-5	5	-4	-1	82*	3	86*
COc1ccc2c(c1)[C@H]1[C@H](CO2)[C@H](c2ccccc2)[C@]2(C)C(=O)N[C@@H](C)C(=O)N12	-2	.	-3	.	.	6	.
Cc1ccsc1/C=N/N=C/c1sccc1C	-4	-6	20	-1	2	-14	.
N=C1/C(=C/c2cccs2)C(=O)N=C2SN=C(SCc3ccccc3)N12	-6	-3	5	-3	86*	-17	71*
O=C(Nc1ccccc1)Nc1ccc(-n2ccc(C(F)(F)F)n2)cc1	-4	8	-8	0	79*	8	82*
CC(C)(C)NC(=O)CSc1nc2ccc(NC(=O)CSc3nnnn3Cc3ccccc3)cc2s1	-2	3	30	-4	10	-24	.
CC(=O)C12OC(C)(C)OC1CC1C3CCC4=CC(=O)C=CC4(C)C3(F)C(O)CC12C (stereo not drawn)	.	-1	.	3	1	.	.
O=C(Nc1ccc(OCC(F)(F)C(F)F)c(C(F)(F)F)c1)c1ccc(Cl)cc1	-3	13	11	-1	91*	-2	84*
O=C(NCCCn1ccnc1)c1noc2c1CCCC2	-1	-3	-20	0	-1	12	.
CC(C)(C)C1CCC(OCC(O)CN2CCN(c3ccccc3)CC2)CC1 (stereo not drawn)	-2	-1	-1	-3	85*	4	-4	MPTP abs DR=>100;MPTP counter DR=>80
CCCCCCN1CCN(C2CN(Cc3cn(Cc4ccc(C)cc4)nn3)S(=O)(=O)C2)CC1 (stereo not drawn)	.	13	.	-1	1	.	.
S=C(NCc1ccccc1)NCc1ccc(CNC(=S)NCc2ccccc2)cc1	-4	4	9	0	79*	-3	90*
O=C(Nn1c(C2CCCCC2)nc2ccccc2c1=O)c1cc(Cl)ccc1[N+](=O)[O-]	-3	-3	10	0	8	-4	.
COc1ccc(CNc2cc(C)nc3ncnn23)c(OC)c1	-6	2	-10	0	75*	2	34*
Cc1ccc2[nH]c3c(NCc4ccco4)ncnc3c2c1	-5	0	-7	4	60*	20	85*
SMILES	beta cell repl	Exocytosis inh	Apaf1 inhib	hiPSC survival	MPTP block	UBC13 inh	MPTP counter	others
COCCCNC(=S)N1CCC(NC(=O)Nc2ccc(C)cc2)CC1	0	0	-3	1	-1	2	.
CC(=O)N(\C=C/C=C/C=C1\Sc2ccccc2C1=O)c1ccccc1	-6	0	28	-1	62*	-219	62*
CCOC(=O)N1CCN(C(=O)C[C@@H]2C[C@@]3(C(=O)OCC)CCCC=C3N(Cc3ccc(Cl)cc3Cl)C2=O)CC1	.	13	.	-1	1	.	.
C=CCOc1ccccc1CN1CCC(Oc2cc(C(=O)NC3CC3)ccc2OC)CC1	-3	0	17	0	-1	-2	.
Cc1ccccc1OCCC(=O)OCC(=O)NC1CC1	1	0	2	1	2	9	.
CCc1c(C)nc2ncnn2c1NCCc1ccc(OC)cc1	-5	2	-13	-1	51*	9	65*
CCSc1nnc(NC(=O)NC(CC)(C(F)(F)F)C(F)(F)F)s1	-7	9	26	-1	88*	4	102*
Fc1ccc(-[n+]2nc(Nc3ccccc3)sc2-c2cccc(Cl)c2Cl)cc1	-6	-3	30	-4	95*	5	109*
COC(=O)C(Cc1c[nH]c2ccccc12)NC(=O)C(C)C (stereo not drawn)	-2	0	1	9	-1	-9	.
O=C(Nc1ccc(Cl)cc1)Nc1nnc(CSc2ccc(Cl)cc2)s1	-6	19	15	-3	85*	-5	63*
CCCC(=O)Nc1nnc(SCC)s1	0	0	0	0	1	8	.
CCC(C)c1ccccc1NC(=O)COC(=O)c1ccc2[nH]c3c(c2c1)CCCC3 (stereo not drawn)	-7	61*	-170	-2	83*	8	73*
Nc1ncnc2c1ncn2C1C=C(CO)C(O)C1O (stereo not drawn)	.	0	.	0	-1	.	.
Cc1ccc(/C=N\NC(=O)C2COc3cc4ccccc4cc3O2)o1 (stereo not drawn)	-1	0	4	0	0	-11	.
CC(C)COC(=O)N(C)C[C@@H]1OCc2cnnn2CCCC(=O)N([C@H](C)CO)C[C@H]1C	.	-3	.	1	-1	.	.
Cc1ccc(CNS(=O)(=O)c2ccc3c(c2)CCN3C(=O)CCCC(=O)O)cc1	-1	-1	-6	0	0	15	.
CC(C(=O)N(C)C1CCCCC1)N1CCC(C(N)=O)CC1 (stereo not drawn)	-3	7	3	0	0	-3	.
Cc1ccc(C(=O)c2ccc(C)cc2)cc1	-3	-2	5	-1	2	3	.
CCn1cc(CN2CCCC(C(=O)c3ccc(-c4ccccc4)cc3)C2)cn1 (stereo not drawn)	-3	2	8	-1	58*	14	4	MPTP abs DR=19*;MPTP counter DR=26*
